Results as given in ChEMBL document CHEMBL4024716, “Pronounced anti-proliferative activity and tumor cell selectivity of 5-alkyl-2-amino-3-methylcarboxylate thiophenes” (Eur J Med Chem, 2017).
One block for each molecule: values may come before it.

Key:
[1] = test system: MOLT-4; experiment: Cytotoxicity against human MOLT4 cells after 72 to 96 hrs by coulter counter method; type: functional, cell-based
[2] = Selectivity ratio of IC50 for human Raji cells to IC50 for human CEM cells; type: functional
[3] = test system: Raji; experiment: Cytotoxicity against human Raji cells after 72 to 96 hrs by coulter counter method; type: functional, cell-based
[4] = test system: HeLa; experiment: Cytotoxicity against human HeLa cells after 72 to 96 hrs by coulter counter method; type: functional, cell-based
[5] = test system: CAKI-1; experiment: Cytotoxicity against human Caki1 cells after 72 to 96 hrs by coulter counter method; type: functional, cell-based
[6] = test system: Huh-7; experiment: Cytotoxicity against human HuH7 cells after 72 to 96 hrs by coulter counter method; type: functional, cell-based
[7] = test system: CCRF-CEM; experiment: Cytotoxicity against human CEM cells after 72 to 96 hrs by coulter counter method
[8] = test system: HeLa; experiment: Selectivity ratio of IC50 for human HeLa cells to IC50 for human PC3 cells; type: functional
[9] = test system: PC-3; experiment: Cytotoxicity against human PC3 cells after 72 to 96 hrs by coulter counter method
[10] = Drug uptake in mitochondria of human PC3/TJ191 cells co-expressing RFP at 10 uM by confocal microscopic analysis; type: ADME
[11] = Drug uptake in early endosome of human PC3 cells co-expressing RFP at 10 uM by confocal microscopic analysis; type: ADME
Summary of the method: (§1)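 Cells were transduced with BacMam baculovirus (50 particles/cell) for 16–24 h to express organelle-targeted RFP (Golgi, lysosomes, early/late endosomes, mitochondria, ER). After two phenol red-free DMEM rinses, 10 μM NBD-labelled compound was added, and red and green signals were imaged immediately by confocal microscopy.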

[12] = (§2) Drug uptake in nucleus of human PC3/TJ191 cells co-expressing RFP at 10 uM by confocal microscopic analysis; type: ADME
[13] = Drug uptake in early endosome of human PC3/TJ191 cells co-expressing RFP at 10 uM by confocal microscopic analysis; type: ADME
[14] = Drug uptake in mitochondria of human PC3 cells co-expressing RFP at 10 uM by confocal microscopic analysis; type: ADME; summary of the method: as §1
[15] = Drug uptake in cytoplasm of human PC3 cells at 10 uM measured immediately by confocal fluorescence microscopic method; type: ADME
[16] = Drug uptake in endoplasmic reticulum of human PC3 cells co-expressing RFP at 10 uM by confocal microscopic analysis; type: ADME; summary of the method: as §1
[17] = Drug uptake in lysosomes of human PC3/TJ191 cells co-expressing RFP at 10 uM by confocal microscopic analysis; type: ADME, Lysosome
[18] = Drug uptake in late endosome of human PC3 cells co-expressing RFP at 10 uM by confocal microscopic analysis; type: ADME; summary of the method: as §1
[19] = as §2; type: ADME; remark: listed apart in the source
[20] = Drug uptake in golgi apparatus of human PC3/TJ191 cells co-expressing RFP at 10 uM by confocal microscopic analysis; type: ADME
[21] = Drug uptake in nucleus of human PC3 cells at 10 uM measured immediately by confocal fluorescence microscopic method; type: ADME, cell-based
[22] = Drug uptake in nuclear membrane of human PC3 cells co-expressing RFP at 10 uM by confocal microscopic analysis; type: ADME, cell membranes; summary of the method: as §1
[23] = Drug uptake in nucleus of human PC3 cells co-expressing RFP at 10 uM by confocal microscopic analysis; type: ADME, cell-based; summary of the method: as §1
[24] = Drug uptake in lysosomes of human PC3 cells co-expressing RFP at 10 uM by confocal microscopic analysis; type: ADME, Lysosome; summary of the method: as §1
[25] = Drug uptake in golgi apparatus of human PC3 cells co-expressing RFP at 10 uM by confocal microscopic analysis; type: ADME; summary of the method: as §1
[26] = Drug uptake in nuclear membrane of human PC3/TJ191 cells co-expressing RFP at 10 uM by confocal microscopic analysis; type: ADME, cell membranes
[27] = Drug uptake in endoplasmic reticulum of human PC3/TJ191 cells co-expressing RFP at 10 uM by confocal microscopic analysis; type: ADME
[28] = Drug uptake in late endosome of human PC3/TJ191 cells co-expressing RFP at 10 uM by confocal microscopic analysis; type: ADME
[29] = Drug uptake in nucleus of human PC3 cells at 10 uM measured after incubation by confocal fluorescence microscopic method; type: ADME, cell-based
[30] = Drug uptake in nucleus of human HeLa cells at 10 uM measured after incubation by confocal fluorescence microscopic method; type: ADME, cell-based
[31] = Drug uptake in nucleus of human CEM cells at 10 uM measured immediately by confocal fluorescence microscopic method; type: ADME, cell-based
[32] = Drug uptake in nucleus of human HeLa cells at 10 uM measured immediately by confocal fluorescence microscopic method; type: ADME, cell-based
[33] = Drug uptake in cytoplasm of human CEM cells at 10 uM measured immediately by confocal fluorescence microscopic method; type: ADME
[34] = Drug uptake in cytoplasm of human HeLa cells at 10 uM measured immediately by confocal fluorescence microscopic method; type: ADME, cell-based
[35] = Drug uptake in nucleus of human CEM cells at 10 uM measured after incubation by confocal fluorescence microscopic method; type: ADME, cell-based

Structure (SMILES): CCCc1cc(C(=O)OC)c(N)s1
- IC50 [1]: 2.1 µM
- Ratio IC50 [2]: 16
- IC50 [3]: 104 µM
- IC50 [4]: 61 µM
- IC50 [5]: 5.4 µM
- IC50 [6]: 2.5 µM
- IC50 [7]: 6.9 µM
- Ratio IC50 [8]: 18
- IC50 [9]: 3.4 µM

- Drug uptake [10]: Not Active
- Drug uptake [11]: Not Active
- Drug uptake [12]: Active
- Drug uptake [13]: Not Active
- Drug uptake [14]: Active
- Drug uptake [15]: Active
- Drug uptake [16]: Active
- Drug uptake [17]: Not Active
- Drug uptake [18]: Not Active
- Drug uptake [19]: Active
- Drug uptake [20]: Not Active
- Drug uptake [21]: Not Active
- Drug uptake [22]: Active
- Drug uptake [23]: Active
- Drug uptake [24]: Not Active
- Drug uptake [25]: Not Active
- Drug uptake [26]: Active
- Drug uptake [27]: Active
- Drug uptake [28]: Not Active
Structure (SMILES): COC(=O)c1cc(CCCCCCCNc2ccc([N+](=O)[O-])c3nonc23)sc1N

- Drug uptake [29]: Not Active
- Drug uptake [30]: Not Active
- Drug uptake [31]: Not Active
- Drug uptake [32]: Not Active
- Drug uptake [15]: Active
- Drug uptake [33]: Active
- Drug uptake [21]: Not Active
- Drug uptake [34]: Active
- Drug uptake [35]: Not Active
Structure (SMILES): COC(=O)c1cc(CCCCCCCNS(=O)(=O)c2cccc3c(N(C)C)cccc23)sc1N

Structure (SMILES): CCc1cc(C(=O)OC)c(N)s1
- IC50 [1]: 29 µM
- Ratio IC50 [2]: >1.4
- IC50 [3]: > 250 µM
- IC50 [5]: 92 µM
- IC50 [6]: 84 µM
- Ratio IC50 [8]: 6.7
- IC50 [9]: 27 µM
